This is an account of results in ChEMBL document CHEMBL1136473, “6-(2-adamantan-2-ylidene-hydroxybenzoxazole)-O-sulfamate: a potent non-steroidal irreversible inhibitor of human steroid sulfatase” (Bioorg Med Chem Lett, 2003).

The source made the active and inactive calls. The calls are words filed in the database; no cut-off is given here.

For test [1], the target named is T1, Steryl-sulfatase (Homo sapiens, UniProt P08842).
T1 sequence (P08842 whole entry): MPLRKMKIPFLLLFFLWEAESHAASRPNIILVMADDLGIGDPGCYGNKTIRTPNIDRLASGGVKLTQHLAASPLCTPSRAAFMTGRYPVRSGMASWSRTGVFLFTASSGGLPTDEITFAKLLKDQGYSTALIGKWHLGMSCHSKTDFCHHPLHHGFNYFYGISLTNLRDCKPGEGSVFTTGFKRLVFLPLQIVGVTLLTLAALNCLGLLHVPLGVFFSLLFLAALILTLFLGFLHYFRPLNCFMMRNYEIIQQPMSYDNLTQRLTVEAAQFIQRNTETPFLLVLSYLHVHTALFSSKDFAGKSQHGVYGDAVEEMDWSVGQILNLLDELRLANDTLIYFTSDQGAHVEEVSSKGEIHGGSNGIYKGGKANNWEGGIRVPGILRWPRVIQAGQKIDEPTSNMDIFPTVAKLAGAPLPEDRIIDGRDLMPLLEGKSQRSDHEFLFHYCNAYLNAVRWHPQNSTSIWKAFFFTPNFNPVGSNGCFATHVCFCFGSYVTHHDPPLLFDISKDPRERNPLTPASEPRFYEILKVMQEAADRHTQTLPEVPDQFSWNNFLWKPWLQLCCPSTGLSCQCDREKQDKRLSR
In words: Inhibitory activity against STS in human MCF-7 breast cancer cells. In kind it is cell-based. The note with it: mcf7. A digest of the protocol: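 Intact MCF-7 breast cancer cells; STS-dependent cleavage of estrone sulfate substrate measured to derive IC50.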

Test [2] has as its target Arylsulfatase B (Homo sapiens) (UniProt P15848). In words: Inhibitory activity against human aryl sulfatase B (ASB) isolated from human placenta at a concentration up to 10 uM. The method, boiled down:
(§1)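 Arylsulfatases A and B purified from human placenta and assayed with inhibitor present at up to 10 μM. Time dependence of inhibition examined.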

Test [3] concerns the target T1, Steryl-sulfatase. In words: Inhibitory constant against purified human steroid sulfatase.
A further test addresses Estrogen receptor beta (Homo sapiens, UniProt Q92731). Description: Affinity for human estrogen receptor beta.
Test [4] concerns the target T2, Steryl-sulfatase (Homo sapiens) (UniProt P08842).
T2 sequence (whole entry): T1 sequence (P08842 whole entry)
Description: Rate constant of inactivation against human steroid sulfatase. The method, boiled down: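 Purified human steroid sulfatase incubated with a range of inhibitor concentrations. Residual enzyme activity measured over time to follow inactivation kinetics, giving Ki and kinact.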

The target in test [5] is T1, Steryl-sulfatase. In words: Inhibitory activity against human steroid sulfatase in fibroblasts.
The target of test [6] is T1, Steryl-sulfatase. In words: Inhibitory activity against human steroid sulfatase expressing in CHO cells. It counts as cell-based.
For test [7], the target named is T3, Arylsulfatase A (Homo sapiens) (UniProt P15289).
T3 sequence (whole entry): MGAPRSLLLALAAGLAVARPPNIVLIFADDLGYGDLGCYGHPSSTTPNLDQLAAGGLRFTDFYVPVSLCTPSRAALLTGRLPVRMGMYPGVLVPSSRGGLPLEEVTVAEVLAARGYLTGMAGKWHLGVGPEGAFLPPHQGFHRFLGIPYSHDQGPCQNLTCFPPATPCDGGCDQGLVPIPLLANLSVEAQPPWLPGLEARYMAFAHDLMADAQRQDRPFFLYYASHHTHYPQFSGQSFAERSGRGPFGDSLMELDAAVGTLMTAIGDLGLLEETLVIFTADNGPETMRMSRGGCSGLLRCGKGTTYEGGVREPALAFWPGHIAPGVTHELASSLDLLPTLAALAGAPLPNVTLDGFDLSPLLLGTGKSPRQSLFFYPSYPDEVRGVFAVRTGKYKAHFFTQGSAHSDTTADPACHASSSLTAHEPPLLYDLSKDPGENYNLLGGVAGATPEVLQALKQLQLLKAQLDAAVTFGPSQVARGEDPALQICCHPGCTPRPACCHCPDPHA
In words: Inhibitory activity against human Arylsulfatase A (ASA) isolated from human placenta; IA=Inactive. A digest of the protocol: as §1

In another test the target is T4, Estrogen receptor (Homo sapiens, UniProt P03372).
T4 sequence (P03372 whole entry): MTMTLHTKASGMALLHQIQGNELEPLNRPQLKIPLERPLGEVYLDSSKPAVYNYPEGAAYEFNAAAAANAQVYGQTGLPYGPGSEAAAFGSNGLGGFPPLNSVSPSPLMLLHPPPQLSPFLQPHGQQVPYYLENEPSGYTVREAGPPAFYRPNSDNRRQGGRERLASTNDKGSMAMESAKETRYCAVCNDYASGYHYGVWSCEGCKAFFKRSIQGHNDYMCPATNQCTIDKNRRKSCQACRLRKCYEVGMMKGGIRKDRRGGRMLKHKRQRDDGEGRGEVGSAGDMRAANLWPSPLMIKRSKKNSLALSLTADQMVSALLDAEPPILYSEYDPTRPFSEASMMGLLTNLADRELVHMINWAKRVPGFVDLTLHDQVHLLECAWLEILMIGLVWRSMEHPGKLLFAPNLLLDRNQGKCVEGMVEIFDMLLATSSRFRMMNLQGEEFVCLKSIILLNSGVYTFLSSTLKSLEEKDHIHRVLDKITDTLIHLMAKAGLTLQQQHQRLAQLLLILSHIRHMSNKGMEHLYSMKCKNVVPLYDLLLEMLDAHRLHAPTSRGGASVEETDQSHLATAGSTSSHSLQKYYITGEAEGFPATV
In words: Affinity for human estrogen receptor alpha.

Test [8] addresses T1, Steryl-sulfatase. In words: Inhibition of human STS in keratinocytes. In kind it is cell-based.

A word on the IC50: it is the concentration at which inhibition is half-maximal. The term inhibition denotes the relative decrease from the control value, in per cent. A lower inhibition goes with little suppression. Usually Ki stands for a dissociation constant, usually derived from enzyme kinetics or from competition with a known ligand. High values mean weaker binding, low ones tighter binding. What is called EC50 is the concentration needed to bring the measured effect to its halfway point.

Estrogen receptor beta, sequence (Q92731 whole entry): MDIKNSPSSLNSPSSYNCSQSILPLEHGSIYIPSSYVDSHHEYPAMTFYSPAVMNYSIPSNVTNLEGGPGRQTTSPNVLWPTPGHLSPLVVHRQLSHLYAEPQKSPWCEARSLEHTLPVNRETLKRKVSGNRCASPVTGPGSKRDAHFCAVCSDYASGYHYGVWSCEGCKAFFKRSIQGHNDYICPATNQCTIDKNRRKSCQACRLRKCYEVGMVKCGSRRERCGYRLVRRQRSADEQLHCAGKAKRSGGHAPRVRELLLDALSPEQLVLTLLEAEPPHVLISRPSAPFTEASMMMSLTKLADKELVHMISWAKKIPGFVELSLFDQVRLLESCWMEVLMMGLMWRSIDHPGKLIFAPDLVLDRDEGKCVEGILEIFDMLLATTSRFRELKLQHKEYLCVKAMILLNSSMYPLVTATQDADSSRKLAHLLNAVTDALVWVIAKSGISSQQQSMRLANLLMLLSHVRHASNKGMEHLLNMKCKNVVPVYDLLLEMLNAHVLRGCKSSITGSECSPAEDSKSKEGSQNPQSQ
Arylsulfatase B (Homo sapiens), sequence (P15848 whole entry): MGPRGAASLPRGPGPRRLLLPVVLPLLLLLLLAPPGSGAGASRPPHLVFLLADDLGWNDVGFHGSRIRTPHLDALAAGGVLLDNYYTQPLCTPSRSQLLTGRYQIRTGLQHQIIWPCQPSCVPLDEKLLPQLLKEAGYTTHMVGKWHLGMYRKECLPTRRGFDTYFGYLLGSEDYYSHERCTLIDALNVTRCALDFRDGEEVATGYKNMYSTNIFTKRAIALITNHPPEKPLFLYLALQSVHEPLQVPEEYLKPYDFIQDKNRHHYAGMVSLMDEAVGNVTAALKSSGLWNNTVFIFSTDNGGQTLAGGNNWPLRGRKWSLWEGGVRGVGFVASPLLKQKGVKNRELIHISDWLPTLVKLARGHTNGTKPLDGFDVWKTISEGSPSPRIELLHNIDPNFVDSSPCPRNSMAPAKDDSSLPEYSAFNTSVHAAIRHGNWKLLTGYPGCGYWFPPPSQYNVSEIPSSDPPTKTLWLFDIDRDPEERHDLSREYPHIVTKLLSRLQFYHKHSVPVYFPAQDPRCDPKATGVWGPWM

Take `NS(=O)(=O)Oc1ccc2nc(C=C3C4CC5CC(C4)CC3C5)oc2c1`: the IC50 worked out at 2.3 nM on Steryl-sulfatase [1], 0.75 nM against Steryl-sulfatase [5], 31.8 nM at Steryl-sulfatase [6] and 0.77 nM against Steryl-sulfatase [8]. The compound further came in with an inhibition in test [2] of 25%. The compound further came in with an inhibition constant (Ki) at Steryl-sulfatase [3] of 6000 nM. Further, the 50% effective concentration (EC50) at Estrogen receptor beta and at Estrogen receptor was greater than 100000 nM in each case. This compound had a K inact in [4] of 0.097 U s-1. The outcome in test [7] was inactive.
Take `C[C@]12CC[C@@H]3c4ccc(OS(N)(=O)=O)cc4CCC3[C@@H]1CCC2=O` (single isomer, unassigned) [EMATE]: on Steryl-sulfatase [3], the Ki came out at 470 nM. Also, the results for the EC50 at Estrogen receptor beta and at Estrogen receptor were 3700 nM and 2600 nM, respectively. Moreover, the K inact in [4] was 0.009 U s-1.
